≈ marks a conversion by molar mass, not a printed value.
What was measured:
Format in all cases: functional
MRC5 [1] = test: Cytotoxicity against human MRC5 cells assessed as growth inhibition at 10^-5 M after 72 hrs by MTS assay relative to control; settings: MRC5, 72 h, read-out: GI
Outline: (§1)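 Cells from ATCC; HCT-116 grown in RPMI 1640 and MRC5 in DMEM, each with 10% FCS and 1% glutamine, 37 °C, 5% CO2. Seeded at 2.5 × 10^3 cells/well, cultured 24 h, then exposed to compounds at 1 and 10 μM final for 72 h. MTS read-out, absorbance 490 nm; percent index from treated/control OD490 × 100, three experiments.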

Mammaliicoccus sciuri = test: Antibacterial activity against Staphylococcus sciuri N993 after 18 hrs by agar dilution method; settings: N993, 18 h
Outline: (§2)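 Agar-dilution MIC against Gram-positive strains. Compounds in DMSO, geometric dilutions giving final 100−0.75 mg/L in Mueller Hinton agar. Strains grown 18 h at 37 °C in trypticase soy broth, diluted in sterile water, spotted by Steers inoculator (about 1000 UFC/spot). Plates incubated 18 h at 37 °C; DMSO blank; ofloxacin positive control. MIC = lowest concentration with no visible growth.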

Enterococcus faecalis [2] = test: Antibacterial activity against Enterococcus faecalis N518 after 18 hrs by agar dilution method; settings: N518, 18 h; outline: as §2
Enterococcus faecalis [3] = test: Antibacterial activity against Enterococcus faecalis CIP 103214 after 18 hrs by agar dilution method; settings: CIP 103214, 18 h; outline: as §2
Bacillus spizizenii = test: Antibacterial activity against Bacillus subtilis ATCC 6633 after 18 hrs by agar dilution method; settings: ATCC 6633, 18 h; outline: as §2
Staphylococcus aureus [4] = test: Antibacterial activity against Staphylococcus aureus ATCC 25923 after 18 hrs by agar dilution method; settings: ATCC 25923, 18 h; outline: as §2
Enterococcus durans = test: Antibacterial activity against Enterococcus durans CIP 104999 after 18 hrs by agar dilution method; settings: CIP 104999, 18 h; outline: as §2
Enterococcus faecium [5] = test: Antibacterial activity against Enterococcus faecium N733 after 18 hrs by agar dilution method; settings: N733, 18 h; outline: as §2
Staphylococcus aureus [6] = test: Antibacterial activity against Staphylococcus aureus CIP 53156 after 18 hrs by agar dilution method; settings: CIP 53156, 18 h; outline: as §2
Enterococcus faecium [7] = test: Antibacterial activity against Enterococcus faecium N490 after 18 hrs by agar dilution method; settings: N490, 18 h; outline: as §2
[8] = test system: Staphylococcus haemolyticus; test: Antibacterial activity against Staphylococcus haemolyticus CIP 8156 after 18 hrs by agar dilution method; settings: CIP 8156, 18 h; outline: as §2
Enterococcus faecalis [9] = test: Antibacterial activity against Enterococcus faecalis CIP 104676 after 18 hrs by agar dilution method; settings: CIP 104676, 18 h; outline: as §2
[10] = test system: Staphylococcus saprophyticus; test: Antibacterial activity against Staphylococcus saprophyticus E260 after 18 hrs by agar dilution method; settings: E260, 18 h; outline: as §2
Streptococcus agalactiae = test: Antibacterial activity against Streptococcus agalactiae CIP 103227 after 18 hrs by agar dilution method; settings: ATCC 13813, 18 h; outline: as §2
Enterococcus faecium [11] = test: Antibacterial activity against Enterococcus faecium CIP 103014 after 18 hrs by agar dilution method; settings: CIP 103014, 18 h; outline: as §2
[12] = test system: Enterococcus casseliflavus; test: Antibacterial activity against Enterococcus casseliflavus CIP 103018 after 18 hrs by agar dilution method; settings: CIP 103018, 18 h; outline: as §2
[13] = test system: Staphylococcus intermedius; test: Antibacterial activity against Staphylococcus intermedius N987 after 18 hrs by agar dilution method; settings: N987, 18 h; outline: as §2
Enterococcus faecalis [14] = test: Antibacterial activity against Enterococcus faecalis N520 after 18 hrs by agar dilution method; settings: N520, 18 h; outline: as §2
Listeria monocytogenes [15] = test: Antibacterial activity against Listeria monocytogenes N836 after 18 hrs by agar dilution method; settings: N836, 18 h; outline: as §2
Bacillus cereus [16] = test: Antibacterial activity against Bacillus cereus N258 after 18 hrs by agar dilution method; settings: N258, 18 h; outline: as §2
Staphylococcus aureus [17] = test: Antibacterial activity against Staphylococcus aureus CIP 5710 after 18 hrs by agar dilution method; settings: CIP 5710, 18 h; outline: as §2
Staphylococcus aureus [18] = test: Antibacterial activity against Staphylococcus aureus CRBIP 2121 after 18 hrs by agar dilution method; settings: CRBIP 2121, 18 h; outline: as §2
Corynebacterium striatum = test: Antibacterial activity against Corynebacterium striatum N840 after 18 hrs by agar dilution method; settings: N840, 18 h; outline: as §2
Bacillus cereus [19] = test: Antibacterial activity against Bacillus cereus CIP 6624 after 18 hrs by agar dilution method; settings: CIP 6624, 18 h; outline: as §2
Enterococcus gallinarum [20] = test: Antibacterial activity against Enterococcus gallinarum N492 after 18 hrs by agar dilution method; settings: N492, 18 h; outline: as §2
Staphylococcus aureus [21] = test: Antibacterial activity against Staphylococcus aureus CIP 53154 after 18 hrs by agar dilution method; settings: CIP 53154, 18 h; outline: as §2
MRC5 [22] = test: Cytotoxicity against human MRC5 cells assessed as growth inhibition at 10^-6 M after 72 hrs by MTS assay relative to control; settings: MRC5, 72 h, read-out: GI; outline: as §1
Enterococcus faecalis [23] = test: Antibacterial activity against Enterococcus faecalis N491 after 18 hrs by agar dilution method; settings: N491, 18 h; outline: as §2
Bacillus cereus [24] = test: Antibacterial activity against Bacillus cereus N190 after 18 hrs by agar dilution method; settings: N190, 18 h; outline: as §2
Listeria monocytogenes [25] = test: Antibacterial activity against Listeria monocytogenes CIP 103575 after 18 hrs by agar dilution method; settings: CIP 103575, 18 h; outline: as §2
Enterococcus avium = test: Antibacterial activity against Enterococcus avium CIP 104053 after 18 hrs by agar dilution method; settings: CIP 104053, 18 h; outline: as §2
Staphylococcus aureus [26] = test: Antibacterial activity against Staphylococcus aureus CIP 7625 after 18 hrs by agar dilution method; settings: CIP 7625, 18 h; outline: as §2
[27] = test system: Staphylococcus lugdunensis; test: Antibacterial activity against Staphylococcus lugdunensis ATCC 43809 after 18 hrs by agar dilution method; settings: ATCC 43809, 18 h; outline: as §2
[28] = test system: Staphylococcus saprophyticus; test: Antibacterial activity against Staphylococcus saprophyticus CIP 76125 after 18 hrs by agar dilution method; settings: CIP 76125, 18 h; outline: as §2
Enterococcus hirae = test: Antibacterial activity against Enterococcus hirae CIP 5855 after 18 hrs by agar dilution method; settings: CIP 5855, 18 h; outline: as §2
Enterococcus gallinarum [29] = test: Antibacterial activity against Enterococcus gallinarum CIP 105985 after 18 hrs by agar dilution method; settings: CIP 105985, 18 h; outline: as §2
Staphylococcus aureus [30] = test: Antibacterial activity against Staphylococcus aureus CIP 483 after 18 hrs by agar dilution method; settings: CIP 483, 18 h; outline: as §2
Listeria monocytogenes [31] = test: Antibacterial activity against Listeria monocytogenes N783 after 18 hrs by agar dilution method; settings: N783, 18 h; outline: as §2
Listeria monocytogenes [32] = test: Antibacterial activity against Listeria monocytogenes N851 after 18 hrs by agar dilution method; settings: N851, 18 h; outline: as §2
Enterococcus faecium [33] = test: Antibacterial activity against Enterococcus faecium N823 after 18 hrs by agar dilution method; settings: N823, 18 h; outline: as §2
Listeria innocua = test: Antibacterial activity against Listeria innocua E044 after 18 hrs by agar dilution method; settings: E044, 18 h; outline: as §2
Bacillus cereus [34] = test: Antibacterial activity against Bacillus cereus N349 after 18 hrs by agar dilution method; settings: N349, 18 h; outline: as §2
[35] = test system: Staphylococcus epidermidis; test: Antibacterial activity against Staphylococcus epidermidis CIP 53124 after 18 hrs by agar dilution method; settings: CIP 53124, 18 h; outline: as §2
Staphylococcus aureus [36] = test: Antibacterial activity against Staphylococcus aureus ATCC 9144 oxford after 18 hrs by agar dilution method; outline: as §2
HCT-116 [37] = test: Cytotoxicity against human HCT116 cells assessed as growth inhibition at 10^-6 M after 72 hrs by MTS assay relative to control; settings: HCT-116, 72 h, read-out: GI; outline: as §1
Enterococcus faecium [38] = test: Antibacterial activity against Enterococcus faecium CIP 107387 after 18 hrs by agar dilution method; settings: CIP 107387, 18 h; outline: as §2
[39] = test system: Enterococcus casseliflavus; test: Antibacterial activity against Enterococcus casseliflavus N487 after 18 hrs by agar dilution method; settings: N487, 18 h; outline: as §2
Enterococcus gallinarum [40] = test: Antibacterial activity against Enterococcus gallinarum N489 after 18 hrs by agar dilution method; settings: N489, 18 h; outline: as §2
Enterococcus faecium [41] = test: Antibacterial activity against Enterococcus faecium N507 after 18 hrs by agar dilution method; settings: N507, 18 h; outline: as §2
HCT-116 [42] = test: Cytotoxicity against human HCT116 cells assessed as growth inhibition at 10^-5 M after 72 hrs by MTS assay relative to control; settings: HCT-116, 72 h, read-out: GI; outline: as §1

MIC (Mammaliicoccus sciuri): 158 µM (≈ 50.3 µg/mL) | MIC (Enterococcus faecalis [2]): > 158 µM | MIC (Enterococcus faecalis [3]): > 158 µM | MIC (Bacillus spizizenii): 100 µM (≈ 31.8 µg/mL) | MIC (Staphylococcus aureus [4]): 158 µM (≈ 50.3 µg/mL) | MIC (Enterococcus durans): > 158 µM | MIC (Enterococcus faecium [5]): > 158 µM | MIC (Staphylococcus aureus [6]): 158 µM (≈ 50.3 µg/mL) | MIC (Enterococcus faecium [7]): 158 µM (≈ 50.3 µg/mL) | MIC (Enterococcus faecalis [9]): > 158 µM | MIC [10]: 158 µM (≈ 50.3 µg/mL) | MIC (Streptococcus agalactiae): 100 µM (≈ 31.8 µg/mL) | MIC (Enterococcus faecium [11]): > 158 µM | MIC [12]: > 158 µM | MIC [13]: 100 µM (≈ 31.8 µg/mL) | MIC (Enterococcus faecalis [14]): > 158 µM | MIC (Listeria monocytogenes [15]): > 158 µM | MIC (Bacillus cereus [16]): 50 µM (≈ 15.9 µg/mL) | MIC (Staphylococcus aureus [17]): 100 µM (≈ 31.8 µg/mL) | MIC (Staphylococcus aureus [18]): 100 µM (≈ 31.8 µg/mL) | MIC (Corynebacterium striatum): 158 µM (≈ 50.3 µg/mL) | MIC (Bacillus cereus [19]): 50 µM (≈ 15.9 µg/mL) | MIC (Enterococcus gallinarum [20]): > 158 µM | MIC (Staphylococcus aureus [21]): 158 µM (≈ 50.3 µg/mL) | MIC (Enterococcus faecalis [23]): > 158 µM | MIC (Bacillus cereus [24]): 25 µM (≈ 7.96 µg/mL) | MIC (Listeria monocytogenes [25]): 158 µM (≈ 50.3 µg/mL) | MIC (Enterococcus avium): > 158 µM | MIC (Staphylococcus aureus [26]): 158 µM (≈ 50.3 µg/mL) | MIC [27]: 158 µM (≈ 50.3 µg/mL) | MIC [28]: 158 µM (≈ 50.3 µg/mL) | MIC (Enterococcus hirae): > 158 µM | MIC (Enterococcus gallinarum [29]): > 158 µM | MIC (Staphylococcus aureus [30]): 158 µM (≈ 50.3 µg/mL) | MIC (Listeria monocytogenes [31]): 158 µM (≈ 50.3 µg/mL) | MIC (Listeria monocytogenes [32]): 158 µM (≈ 50.3 µg/mL) | MIC (Enterococcus faecium [33]): > 158 µM | MIC (Listeria innocua): 158 µM (≈ 50.3 µg/mL) | MIC (Bacillus cereus [34]): 50 µM (≈ 15.9 µg/mL) | MIC [35]: 158 µM (≈ 50.3 µg/mL) | MIC (Staphylococcus aureus [36]): 158 µM (≈ 50.3 µg/mL) | MIC (Enterococcus faecium [38]): > 158 µM | MIC [39]: > 158 µM | MIC (Enterococcus gallinarum [40]): 158 µM (≈ 50.3 µg/mL) | MIC (Enterococcus faecium [41]): > 158 µM
Compound: C=C(CC(=O)O)C(=O)C[C@H]1C(=C)CC[C@H]2C(C)(C)CCC[C@]12C
inhibition of growth at 10 µM (MRC5 [1]): 25% | MIC [8]: 158 µM (≈ 50.3 µg/mL) | inhibition of growth at 1 µM (MRC5 [22]): 22% | inhibition of growth at 1 µM (HCT-116 [37]): 0% | inhibition of growth at 10 µM (HCT-116 [42]): 46%

From ChEMBL document CHEMBL3585281, “Antibacterial Labdane Diterpenoids from Vitex vestita” (2015)
